# Data published in ChEMBL document CHEMBL1125626, “Synthesis and structure-activity relationship of new cephalosporins with amino heterocycles at C-7. Dependence of the antibacterial spectrum and beta-lactamase stability on the pKa of the C-7 heterocycle” (1991).
# Tests used:
# [1] = tested on: Pseudomonas aeruginosa; experiment: Minimum inhibitory concentration against Pseudomonas aeruginosa A21 (inoculum, 10e5 cfu per spot); format: functional
# In short: (§1)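 MIC in µg/mL, determined in Jewell and Permain growth medium with spot inoculation at 10^5 cfu per spot.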
# [2] = tested on: Staphylococcus aureus; experiment: Minimum inhibitory concentration against Staphylococcus aureus A4 (inoculum, 10e5 cfu per spot); format: functional; in short: as §1
# [3] = tested on: Enterobacter cloacae; experiment: Minimum inhibitory concentration against Enterobacter cloacae P99 (inoculum, 10e4 cfu per spot)(type I lactamase producer); format: functional
# In short: (§2)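 MIC in µg/mL, determined in Jewell and Permain growth medium with spot inoculation at 10^4 cfu per spot. P99 is described as a constitutive type I lactamase producer.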
# [4] = tested on: Escherichia coli; experiment: Minimum inhibitory concentration against Escherichia coli TEM X3 (inoculum, 10e4 cfu per spot)(TEM I type lactamase producer)
# [5] = tested on: Streptococcus pyogenes; experiment: Minimum inhibitory concentration against Streptococcus pyogenes (inoculum, 10e5 cfu per spot) A1; format: functional; in short: as §1
# [6] = tested on: Klebsiella pneumoniae; experiment: Minimum inhibitory concentration against Klebsiella pneumoniae A24 (inoculum, 10e5 cfu per spot); format: functional; in short: as §1
# [7] = tested on: Escherichia coli; experiment: Minimum inhibitory concentration against Escherichia coli A8 (inoculum, 10e5 cfu per spot); format: functional; in short: as §1
# [8] = tested on: Escherichia coli; experiment: Minimum inhibitory concentration against Escherichia coli X4 (inoculum, 10e4 cfu per spot)
# [9] = tested on: Klebsiella aerogenes; experiment: Minimum inhibitory concentration against Klebsiella aerogenes X6 (inoculum, 10e4 cfu per spot); format: functional; in short: as §2
# [10] = tested on: Serratia marcescens; experiment: Minimum inhibitory concentration against Serratia marcescens A16 (inoculum, 10e5 cfu per spot); format: functional; in short: as §1
# [11] = tested on: Enterobacter cloacae; experiment: Minimum inhibitory concentration against Enterobacter cloacae A13 (inoculum, 10e5 cfu per spot); format: functional; in short: as §1
# [12] = tested on: Proteus mirabilis; experiment: Minimum inhibitory concentration against Proteus mirabilis A18 (inoculum, 10e5 cfu per spot); format: functional; in short: as §1
# [13] = tested on: Escherichia coli; experiment: Minimum inhibitory concentration against Escherichia coli DCO (inoculum, 10e4 cfu per spot); format: functional; in short: as §2
# [14] = tested on: Escherichia coli; experiment: Minimum inhibitory concentration against Escherichia coli DC2 (inoculum, 10e4 cfu per spot); format: functional; in short: as §2
# [15] = tested on: Staphylococcus aureus; experiment: Minimum inhibitory concentration against Staphylococcus aureus A6 (inoculum, 10e5 cfu per spot); format: functional; in short: as §1
# [16] = tested on: Klebsiella aerogenes; experiment: Minimum inhibitory concentration against Klebsiella aerogenes X5L (inoculum, 10e4 cfu per spot); format: functional; in short: as §2
# [17] = tested on: Enterobacter cloacae; experiment: Minimum inhibitory concentration against Enterobacter cloacae P99 (inoculum, 10e4 cfu per spot); format: functional; in short: as §2
# [18] = tested on: Proteus vulgaris; experiment: Minimum inhibitory concentration against Proteus vulgaris Pv9 (inoculum, 10e5 cfu per spot)
SMILES,MIC [1] [µg/mL],MIC [2] [µg/mL],MIC [3] [µg/mL],MIC [4] [µg/mL],MIC [5] [µg/mL],MIC [6] [µg/mL],MIC [7] [µg/mL],MIC [8] [µg/mL],MIC [9] [µg/mL],MIC [10] [µg/mL],MIC [11] [µg/mL],MIC [12] [µg/mL],MIC [13] [µg/mL],MIC [14] [µg/mL],MIC [15] [µg/mL],MIC [16] [µg/mL],MIC [17] [µg/mL],MIC [18] [µg/mL]
CO[C@@]1(NC2=NCCN2)C(=O)N2C(C(=O)OC(c3ccccc3)c3ccccc3)=C(C)CSC21 (some centres not stated),> 256,> 256,> 256,> 256,> 256,> 256,> 256,> 256,> 256,> 256,> 256,> 256,> 256,> 256,> 256,> 256,> 256,–
CO[C@@]1(Nc2nc3ccccc3[nH]2)C(=O)N2C(C(=O)OC(c3ccccc3)c3ccccc3)=C(COC(C)=O)CSC21 (some centres not stated),> 256,> 256,> 256,> 256,> 256,> 256,> 256,> 256,> 256,> 256,> 256,> 256,> 256,> 256,> 256,> 256,> 256,–
Cn1nnnc1SCC1=C(C(=O)OC(C)(C)C)N2C(=O)[C@@H](NC3=NCCN3)C2SC1 (some centres not stated),> 256,> 256,8,1,128,2,2,1,1,32,–,> 256,8,–,> 256,2,1,–
CC(=O)OCC1=C(C(=O)OC(c2ccccc2)c2ccccc2)N2C(=O)[C@@H](Nc3nc4cscc4[nH]3)C2SC1 (some centres not stated),> 256,32,> 256,4,2,16,8,0.5,2,> 256,> 256,32,1,0.06,4,128,1,–
CC1=C(C(=O)OC(c2ccccc2)c2ccccc2)N2C(=O)[C@@H](NC3=NC(c4ccc(C#N)cc4)CN3)C2SC1 (some centres not stated),> 256,> 256,8,4,64,16,4,4,8,16,> 256,> 256,2,2,> 256,8,4,–
CC1=C(C(=O)OC(c2ccccc2)c2ccccc2)N2C(=O)[C@@H](NC3=NC(C(N)=O)CN3)C2SC1 (some centres not stated),> 256,> 256,8,8,> 256,16,32,8,16,> 256,> 256,> 256,8,2,> 256,16,4,–
CC(=O)OCC1=C(C(=O)OC(C)(C)C)N2C(=O)[C@@H](Nc3nc4cc([N+](=O)[O-])ccc4[nH]3)C2SC1 (some centres not stated),> 200,200,> 200,> 200,1,40,40,> 200,> 200,> 200,40,40,128,8,1,> 200,64,–
CC(=O)OCC1=C(C(=O)OC(c2ccccc2)c2ccccc2)N2C(=O)[C@@H](Nc3nc4c(C)cccc4[nH]3)C2SC1 (some centres not stated),≥ 128,8,≥ 128,32,8,8,16,8,16,≥ 128,≥ 128,8,8,0.25,4,≥ 128,32,≥ 128
CC(=O)OCC1=C(C(=O)OC(C)(C)C)N2C(=O)[C@@H](Nc3nc4ccccc4n3C)C2SC1 (some centres not stated),> 256,> 256,> 256,64,32,–,128,32,256,> 256,> 256,32,64,0.25,32,256,64,–
CC1=C(C(=O)OC(c2ccccc2)c2ccccc2)N2C(=O)[C@@H](NC3=NCC(C)N3)C2SC1 (some centres not stated),> 256,> 256,2,2,> 256,> 256,128,2,8,> 256,> 256,> 256,8,4,> 256,40,2,–
CC(=O)OCC1=C(C(=O)OC(c2ccccc2)c2ccccc2)N2C(=O)[C@@H](Nc3nc4c(N)cccc4[nH]3)C2SC1 (some centres not stated),> 200,> 200,> 200,128,40,> 200,40,8,8,> 200,> 200,200,4,1,40,> 200,4,–
CC(=O)OCC1=C(C(=O)OC(c2ccccc2)c2ccccc2)N2C(=O)[C@@H](Nc3nc4cc(O)ccc4[nH]3)C2SC1 (some centres not stated),> 256,16,128,1,–,2,0.12,0.12,0.5,256,128,0.5,0.12,0.016,4,64,0.12,32
CC(=O)OCC1=C(C(=O)OC(c2ccccc2)c2ccccc2)N2C(=O)[C@@H](Nc3nc4cc(C(=O)O)ccc4[nH]3)C2SC1 (some centres not stated),> 256,256,> 256,16,8,32,16,8,16,> 256,> 256,32,8,0.25,32,> 256,4,–
CC1=C(C(=O)OC(C)(C)C)N2C(=O)[C@@H](Nc3nc4ccccc4n3CC(=O)OC(C)(C)C)C2SC1 (some centres not stated),> 256,> 256,> 256,> 256,> 256,–,> 256,> 256,> 256,> 256,> 256,> 256,> 256,> 256,> 256,> 256,> 256,–
CC(=O)Nc1ccc2[nH]c(N[C@@H]3C(=O)N4C(C(=O)OC(C)(C)C)=C(COC(C)=O)CSC34)nc2c1 (some centres not stated),> 256,256,> 256,16,4,32,1,1,2,> 256,> 256,8,1,0.12,8,> 256,2,128
CC1=C(C(=O)OC(c2ccccc2)c2ccccc2)N2C(=O)[C@@H](NC3=NC(c4ccccc4)CN3)C2SC1 (some centres not stated),> 256,> 256,2,1,256,4,2,1,2,–,2,> 256,1,0.5,> 256,8,1,> 256
CC1=C(C(=O)OC(c2ccccc2)c2ccccc2)N2C(=O)[C@@H](NC3=NCCN3C)C2SC1 (some centres not stated),> 200,> 200,128,128,> 200,40,40,128,128,> 200,> 200,> 200,128,32,> 200,> 200,64,–
